According to ChEMBL document CHEMBL1649097, “Kinase inhibition by deoxy analogues of the resorcylic lactone L-783277” (ACS Med Chem Lett, 2011):

What was measured:
Plasma [1] = experiment: Metabolic stability in human plasma assessed as compound conversion to metabolite C7'-C8' E isomer at 55 uM after 20 mins at 37 degC; assay type: ADME, cell-free
Blood = experiment: Metabolic stability in mouse blood assessed as compound conversion to metabolite C7'-C8' E isomer; assay type: ADME, tissue-based
Plasma [2] = experiment: Metabolic stability in mouse plasma assessed as compound conversion to metabolite C7'-C8' E isomer; assay type: ADME, cell-free
[3] = biological target: Glycogen synthase kinase-3 beta (Homo sapiens, UniProt P49841); experiment: Inhibition of GSK3-beta by TR-FRET based LanthaScreen assay
Summary of the method: (§1)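 LanthaScreen TR-FRET kinase format, run per the group's earlier protocol. IC50 from two independent experiments; for some compounds, PDGFRα and VEGFR2 values are means ± SD of three independent runs. The FGFR3 used was the K651E mutant.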

[4] = biological target: Mitogen-activated protein kinase 14 (Homo sapiens, UniProt Q16539); experiment: Inhibition of p38alpha by Caliper mobility shift assay
Summary of the method: (§2)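 Caliper microfluidic mobility shift readout of substrate phosphorylation, run per the group's earlier kinase protocol. IC50 taken from two independent experiments.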

[5] = biological target: Receptor tyrosine-protein kinase erbB-2 (Homo sapiens, UniProt P04626); experiment: Inhibition of HER2 by TR-FRET based LanthaScreen assay; summary of the method: as §1
[6] = biological target: Serine/threonine-protein kinase N2 (Homo sapiens, UniProt Q16513); experiment: Inhibition of PKN2 by Caliper mobility shift assay; summary of the method: as §2
[7] = biological target: Tyrosine-protein kinase JAK1 (Homo sapiens, UniProt P23458); experiment: Inhibition of JAK1 by TR-FRET based LanthaScreen assay
[8] = Inhibition of CDK4D1 by Caliper mobility shift assay
Summary of the method: (§3)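 Caliper mobility shift kinase assay with phosphorylation of a substrate; IC50 derived from two independent experiments.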

[9] = biological target: Mast/stem cell growth factor receptor Kit (Homo sapiens, UniProt P10721); experiment: Inhibition of cKIT by TR-FRET based LanthaScreen assay
Chain of Mast/stem cell growth factor receptor Kit (P10721 whole entry): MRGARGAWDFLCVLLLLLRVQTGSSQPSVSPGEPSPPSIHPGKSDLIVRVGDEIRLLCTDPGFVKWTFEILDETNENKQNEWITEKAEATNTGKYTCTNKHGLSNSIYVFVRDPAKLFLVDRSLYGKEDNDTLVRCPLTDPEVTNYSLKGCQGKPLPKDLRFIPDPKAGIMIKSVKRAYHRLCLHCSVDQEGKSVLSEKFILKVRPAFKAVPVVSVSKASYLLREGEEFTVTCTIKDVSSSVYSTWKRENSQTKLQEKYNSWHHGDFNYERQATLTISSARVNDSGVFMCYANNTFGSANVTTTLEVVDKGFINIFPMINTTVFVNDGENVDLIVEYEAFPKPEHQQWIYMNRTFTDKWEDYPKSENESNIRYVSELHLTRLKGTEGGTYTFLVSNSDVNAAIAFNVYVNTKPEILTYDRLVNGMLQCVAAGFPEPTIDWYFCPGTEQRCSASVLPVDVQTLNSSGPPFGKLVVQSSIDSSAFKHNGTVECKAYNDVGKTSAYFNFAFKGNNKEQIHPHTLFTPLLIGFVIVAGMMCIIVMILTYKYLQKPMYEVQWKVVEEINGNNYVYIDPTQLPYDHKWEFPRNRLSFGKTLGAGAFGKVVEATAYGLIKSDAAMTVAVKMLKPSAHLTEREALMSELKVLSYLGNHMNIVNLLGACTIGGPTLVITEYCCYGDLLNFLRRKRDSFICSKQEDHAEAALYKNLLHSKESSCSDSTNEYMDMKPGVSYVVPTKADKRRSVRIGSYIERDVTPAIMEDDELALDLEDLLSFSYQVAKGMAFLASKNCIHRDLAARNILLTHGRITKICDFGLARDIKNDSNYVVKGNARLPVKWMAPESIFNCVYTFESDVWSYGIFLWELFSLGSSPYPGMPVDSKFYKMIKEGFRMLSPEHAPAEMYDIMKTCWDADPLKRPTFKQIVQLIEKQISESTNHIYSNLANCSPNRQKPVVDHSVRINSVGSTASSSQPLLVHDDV
Summary of the method: (§4)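 TR-FRET LanthaScreen kinase assay with phosphorylation of a substrate; FGFR3 used as the K651E mutant. IC50 derived from two independent experiments; for some compounds, ALK and cKIT values are averages ± SDs of three independent experiments.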

Aurora kinase A = Aurora kinase A (Homo sapiens, UniProt O14965); experiment: Inhibition of Aurora A kinase by Caliper mobility shift assay; summary of the method: as §2
Chain of Aurora kinase A (O14965 whole entry): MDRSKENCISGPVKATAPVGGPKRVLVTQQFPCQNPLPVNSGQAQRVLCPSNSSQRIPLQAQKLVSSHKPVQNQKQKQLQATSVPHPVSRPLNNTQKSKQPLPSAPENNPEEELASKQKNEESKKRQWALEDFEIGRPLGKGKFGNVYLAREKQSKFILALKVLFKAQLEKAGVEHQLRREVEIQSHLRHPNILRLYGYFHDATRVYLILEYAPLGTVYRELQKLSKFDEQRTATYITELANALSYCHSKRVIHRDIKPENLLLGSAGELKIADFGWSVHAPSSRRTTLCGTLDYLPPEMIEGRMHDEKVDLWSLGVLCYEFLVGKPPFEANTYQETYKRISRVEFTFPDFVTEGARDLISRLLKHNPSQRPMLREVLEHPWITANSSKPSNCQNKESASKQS

[10] = biological target: Insulin-like growth factor 1 receptor (Homo sapiens, UniProt P08069); experiment: Inhibition of IGF1R by TR-FRET based LanthaScreen assay; summary of the method: as §1
[11] = biological target: Serine/threonine-protein kinase N1 (Homo sapiens, UniProt Q16512); experiment: Inhibition of PKN1 by Caliper mobility shift assay; summary of the method: as §2
[12] = biological target: Platelet-derived growth factor receptor alpha (Homo sapiens, UniProt P16234, V561D); experiment: Inhibition of PDGFRalpha V561D mutant by TR-FRET based LanthaScreen assay; summary of the method: as §1
Chain of Platelet-derived growth factor receptor alpha (P16234 24-1089 V561D limits assumed): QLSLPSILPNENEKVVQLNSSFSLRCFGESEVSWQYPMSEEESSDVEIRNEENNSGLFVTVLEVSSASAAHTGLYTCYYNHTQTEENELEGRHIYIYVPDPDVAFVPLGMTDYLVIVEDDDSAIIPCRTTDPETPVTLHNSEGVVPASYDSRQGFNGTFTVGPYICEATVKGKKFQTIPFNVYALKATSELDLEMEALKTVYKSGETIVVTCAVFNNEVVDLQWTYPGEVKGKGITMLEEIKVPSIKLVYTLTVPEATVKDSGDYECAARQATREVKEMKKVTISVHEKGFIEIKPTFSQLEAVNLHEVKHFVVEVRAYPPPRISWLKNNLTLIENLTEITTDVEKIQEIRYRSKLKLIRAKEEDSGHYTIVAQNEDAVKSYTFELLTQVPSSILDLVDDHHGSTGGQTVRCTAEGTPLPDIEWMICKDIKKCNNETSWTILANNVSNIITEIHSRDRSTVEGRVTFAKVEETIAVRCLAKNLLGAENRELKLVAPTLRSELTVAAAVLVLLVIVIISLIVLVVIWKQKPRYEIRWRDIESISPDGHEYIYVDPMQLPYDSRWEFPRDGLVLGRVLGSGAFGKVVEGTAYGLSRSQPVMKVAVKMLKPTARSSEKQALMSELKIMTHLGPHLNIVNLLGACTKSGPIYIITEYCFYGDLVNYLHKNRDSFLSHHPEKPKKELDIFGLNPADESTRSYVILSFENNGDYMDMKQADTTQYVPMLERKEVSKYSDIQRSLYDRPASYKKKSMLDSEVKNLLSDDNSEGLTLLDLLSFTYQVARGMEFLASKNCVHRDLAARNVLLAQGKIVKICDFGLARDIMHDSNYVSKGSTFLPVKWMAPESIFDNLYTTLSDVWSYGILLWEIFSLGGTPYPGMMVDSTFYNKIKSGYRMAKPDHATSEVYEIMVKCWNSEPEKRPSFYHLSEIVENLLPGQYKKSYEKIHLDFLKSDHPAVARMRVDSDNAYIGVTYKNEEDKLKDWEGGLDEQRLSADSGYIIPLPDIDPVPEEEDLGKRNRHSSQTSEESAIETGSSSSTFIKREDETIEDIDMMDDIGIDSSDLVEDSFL

[13] = biological target: Hepatocyte growth factor receptor (Homo sapiens, UniProt P08581); experiment: Inhibition of HGFR by TR-FRET based LanthaScreen assay; summary of the method: as §1
[14] = biological target: ALK tyrosine kinase receptor (Homo sapiens, UniProt Q9UM73); experiment: Inhibition of ALK by TR-FRET based LanthaScreen assay; summary of the method: as §4
[15] = Inhibition of PKAtau by TR-FRET based LanthaScreen assay; summary of the method: as §4
Ephrin type-B receptor 4 = biological target: T1, Ephrin type-B receptor 4 (Homo sapiens, UniProt P54760); experiment: Inhibition of EPHB4 by TR-FRET based LanthaScreen assay; summary of the method: as §1
T1 sequence (P54760 whole entry): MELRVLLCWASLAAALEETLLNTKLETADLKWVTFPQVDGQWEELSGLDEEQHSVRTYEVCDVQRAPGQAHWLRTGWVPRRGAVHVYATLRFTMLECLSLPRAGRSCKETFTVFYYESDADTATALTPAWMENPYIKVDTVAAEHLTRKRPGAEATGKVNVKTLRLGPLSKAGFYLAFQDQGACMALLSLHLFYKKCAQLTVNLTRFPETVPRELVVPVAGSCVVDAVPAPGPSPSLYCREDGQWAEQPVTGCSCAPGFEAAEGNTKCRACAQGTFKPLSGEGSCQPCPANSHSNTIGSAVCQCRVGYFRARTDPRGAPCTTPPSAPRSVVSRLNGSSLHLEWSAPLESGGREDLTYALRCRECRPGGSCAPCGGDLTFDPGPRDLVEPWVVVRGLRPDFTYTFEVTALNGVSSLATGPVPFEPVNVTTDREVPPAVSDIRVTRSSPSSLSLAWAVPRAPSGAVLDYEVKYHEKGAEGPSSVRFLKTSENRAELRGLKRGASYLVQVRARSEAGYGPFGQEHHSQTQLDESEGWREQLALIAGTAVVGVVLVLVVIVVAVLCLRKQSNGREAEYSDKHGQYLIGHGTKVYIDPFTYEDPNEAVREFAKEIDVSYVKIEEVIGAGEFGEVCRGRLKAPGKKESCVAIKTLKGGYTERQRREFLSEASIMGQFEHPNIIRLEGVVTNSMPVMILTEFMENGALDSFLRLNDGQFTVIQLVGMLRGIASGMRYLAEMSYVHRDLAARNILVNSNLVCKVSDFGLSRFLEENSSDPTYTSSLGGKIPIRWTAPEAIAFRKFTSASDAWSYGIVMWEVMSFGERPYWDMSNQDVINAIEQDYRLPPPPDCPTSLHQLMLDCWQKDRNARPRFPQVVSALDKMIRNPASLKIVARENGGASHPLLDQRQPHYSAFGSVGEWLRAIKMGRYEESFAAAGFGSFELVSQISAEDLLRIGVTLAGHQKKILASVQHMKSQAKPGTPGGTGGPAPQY

[16] = biological target: MAP kinase-interacting serine/threonine-protein kinase 2 (Homo sapiens, UniProt Q9HBH9); experiment: Inhibition of MNK2 by TR-FRET based LanthaScreen assay; summary of the method: as §4
Ephrin type-A receptor 4 = Ephrin type-A receptor 4 (Homo sapiens, UniProt P54764); experiment: Inhibition of EPHA4 by TR-FRET based LanthaScreen assay; summary of the method: as §1
[17] = biological target: cAMP-dependent protein kinase catalytic subunit alpha (Homo sapiens, UniProt P17612); experiment: Inhibition of PKAalpha by TR-FRET LanthaScreen assay
[18] = biological target: Cyclin-dependent kinase 2 (Homo sapiens, UniProt P24941); experiment: Inhibition of CDK2A by Caliper mobility shift assay; summary of the method: as §2
[19] = biological target: Non-receptor tyrosine-protein kinase TYK2 (Homo sapiens, UniProt P29597); experiment: Inhibition of TYK2 by TR-FRET based LanthaScreen assay; summary of the method: as §1
[20] = biological target: Tyrosine-protein kinase receptor UFO (Homo sapiens, UniProt P30530); experiment: Inhibition of Axl by TR-FRET based LanthaScreen assay; summary of the method: as §1
[21] = biological target: Tyrosine-protein kinase ZAP-70 (Homo sapiens, UniProt P43403); experiment: Inhibition of ZAP70 by TR-FRET based LanthaScreen assay; summary of the method: as §1
[22] = biological target: Proto-oncogene tyrosine-protein kinase receptor Ret (Homo sapiens, UniProt P07949); experiment: Inhibition of RET by TR-FRET based LanthaScreen assay; summary of the method: as §1
[23] = biological target: Mitogen-activated protein kinase 1 (Homo sapiens, UniProt P28482); experiment: Inhibition of ERK2 by Caliper mobility shift assay; summary of the method: as §3
Chain of Mitogen-activated protein kinase 1 (P28482 whole entry): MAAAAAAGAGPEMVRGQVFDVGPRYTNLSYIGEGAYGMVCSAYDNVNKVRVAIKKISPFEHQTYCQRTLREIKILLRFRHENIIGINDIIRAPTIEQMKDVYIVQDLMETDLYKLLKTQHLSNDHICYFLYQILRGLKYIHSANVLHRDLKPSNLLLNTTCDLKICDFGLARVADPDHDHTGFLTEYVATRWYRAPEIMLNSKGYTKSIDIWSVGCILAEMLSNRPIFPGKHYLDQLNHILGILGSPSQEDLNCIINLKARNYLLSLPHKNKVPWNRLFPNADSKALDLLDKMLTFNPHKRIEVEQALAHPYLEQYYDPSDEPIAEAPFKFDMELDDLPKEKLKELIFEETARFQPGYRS

[24] = biological target: Rho-associated protein kinase 2 (Homo sapiens, UniProt O75116); experiment: Inhibition of ROCK2 by Caliper mobility shift assay; summary of the method: as §2
[25] = biological target: T2, Vascular endothelial growth factor receptor 2 (Homo sapiens, UniProt P35968); experiment: Inhibition of VEGFR2 by TR-FRET based LanthaScreen assay; summary of the method: as §1
T2 sequence (P35968 whole entry): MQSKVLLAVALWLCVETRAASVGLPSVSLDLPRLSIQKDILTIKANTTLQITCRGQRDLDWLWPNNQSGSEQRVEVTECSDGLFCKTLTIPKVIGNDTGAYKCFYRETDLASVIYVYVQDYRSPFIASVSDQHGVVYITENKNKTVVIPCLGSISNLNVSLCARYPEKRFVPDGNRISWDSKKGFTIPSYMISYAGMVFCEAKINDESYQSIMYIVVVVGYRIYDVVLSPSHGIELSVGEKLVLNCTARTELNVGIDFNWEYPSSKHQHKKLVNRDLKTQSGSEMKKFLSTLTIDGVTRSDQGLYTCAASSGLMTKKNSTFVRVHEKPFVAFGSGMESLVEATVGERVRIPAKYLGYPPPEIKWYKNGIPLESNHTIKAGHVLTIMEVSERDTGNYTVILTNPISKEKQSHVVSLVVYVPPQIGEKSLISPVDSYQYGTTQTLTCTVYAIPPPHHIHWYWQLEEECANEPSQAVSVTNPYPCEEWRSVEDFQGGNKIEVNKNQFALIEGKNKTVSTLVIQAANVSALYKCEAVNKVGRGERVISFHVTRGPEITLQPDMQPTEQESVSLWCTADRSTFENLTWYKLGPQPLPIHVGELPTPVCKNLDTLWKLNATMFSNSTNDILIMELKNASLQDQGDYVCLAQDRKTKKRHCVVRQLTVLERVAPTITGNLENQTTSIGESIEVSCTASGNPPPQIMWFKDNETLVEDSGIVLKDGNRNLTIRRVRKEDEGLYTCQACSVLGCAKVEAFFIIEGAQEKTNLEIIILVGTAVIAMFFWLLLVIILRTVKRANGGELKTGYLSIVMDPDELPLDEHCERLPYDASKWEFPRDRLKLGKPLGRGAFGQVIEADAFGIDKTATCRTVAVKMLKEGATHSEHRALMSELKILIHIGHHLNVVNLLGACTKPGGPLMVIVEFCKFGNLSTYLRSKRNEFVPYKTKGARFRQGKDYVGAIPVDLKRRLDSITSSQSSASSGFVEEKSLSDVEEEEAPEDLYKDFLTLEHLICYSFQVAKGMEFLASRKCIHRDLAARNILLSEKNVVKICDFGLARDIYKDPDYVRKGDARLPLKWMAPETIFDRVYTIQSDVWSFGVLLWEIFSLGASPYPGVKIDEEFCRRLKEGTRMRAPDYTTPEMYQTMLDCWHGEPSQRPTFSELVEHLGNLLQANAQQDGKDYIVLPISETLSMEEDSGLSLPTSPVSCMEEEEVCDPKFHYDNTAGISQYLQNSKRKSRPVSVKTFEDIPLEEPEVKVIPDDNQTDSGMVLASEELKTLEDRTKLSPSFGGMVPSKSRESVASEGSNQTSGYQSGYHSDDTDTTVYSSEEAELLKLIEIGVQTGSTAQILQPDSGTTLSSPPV

[26] = biological target: Fibroblast growth factor receptor 3 (Homo sapiens, UniProt P22607); experiment: Inhibition of FGFR3 by TR-FRET based LanthaScreen assay; summary of the method: as §1
[27] = Inhibition of COT1 by Caliper mobility shift assay; summary of the method: as §3
[28] = biological target: Tyrosine-protein kinase JAK3 (Homo sapiens, UniProt P52333); experiment: Inhibition of JAK3 by Caliper mobility shift assay; summary of the method: as §2
[29] = biological target: Tyrosine-protein kinase JAK2 (Homo sapiens, UniProt O60674); experiment: Inhibition of JAK2 by TR-FRET based LanthaScreen assay
Insulin receptor = Insulin receptor (Homo sapiens, UniProt P06213); experiment: Inhibition of INSR by TR-FRET based LanthaScreen assay; summary of the method: as §1
[30] = biological target: Tyrosine-protein kinase Lck (Homo sapiens, UniProt P06239); experiment: Inhibition of LCK by TR-FRET based LanthaScreen assay
Chain of Tyrosine-protein kinase Lck (P06239 whole entry): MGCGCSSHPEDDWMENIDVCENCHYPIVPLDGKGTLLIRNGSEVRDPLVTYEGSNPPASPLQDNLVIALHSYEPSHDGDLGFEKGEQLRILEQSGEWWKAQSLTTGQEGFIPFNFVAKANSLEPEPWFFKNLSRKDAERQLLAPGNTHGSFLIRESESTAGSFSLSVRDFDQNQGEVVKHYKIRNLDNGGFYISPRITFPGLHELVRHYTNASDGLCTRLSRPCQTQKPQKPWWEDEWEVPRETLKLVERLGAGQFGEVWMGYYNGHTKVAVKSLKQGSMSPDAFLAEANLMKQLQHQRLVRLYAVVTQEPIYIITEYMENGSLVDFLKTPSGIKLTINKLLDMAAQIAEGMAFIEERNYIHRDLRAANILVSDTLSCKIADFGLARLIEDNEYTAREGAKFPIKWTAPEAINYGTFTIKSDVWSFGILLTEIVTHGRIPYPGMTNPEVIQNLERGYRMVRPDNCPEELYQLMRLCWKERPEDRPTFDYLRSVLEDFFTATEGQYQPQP

[31] = biological target: Tyrosine-protein kinase ABL1 (Homo sapiens, UniProt P00519, T315I); experiment: Inhibition of cABL T315I mutant by Caliper mobility shift assay; summary of the method: as §2
[32] = biological target: Dual specificity mitogen-activated protein kinase kinase 2 (Homo sapiens, UniProt P36507); experiment: Inhibition of MEK2 by TR-FRET based LanthaScreen assay; summary of the method: as §1
Chain of Dual specificity mitogen-activated protein kinase kinase 2 (P36507 whole entry): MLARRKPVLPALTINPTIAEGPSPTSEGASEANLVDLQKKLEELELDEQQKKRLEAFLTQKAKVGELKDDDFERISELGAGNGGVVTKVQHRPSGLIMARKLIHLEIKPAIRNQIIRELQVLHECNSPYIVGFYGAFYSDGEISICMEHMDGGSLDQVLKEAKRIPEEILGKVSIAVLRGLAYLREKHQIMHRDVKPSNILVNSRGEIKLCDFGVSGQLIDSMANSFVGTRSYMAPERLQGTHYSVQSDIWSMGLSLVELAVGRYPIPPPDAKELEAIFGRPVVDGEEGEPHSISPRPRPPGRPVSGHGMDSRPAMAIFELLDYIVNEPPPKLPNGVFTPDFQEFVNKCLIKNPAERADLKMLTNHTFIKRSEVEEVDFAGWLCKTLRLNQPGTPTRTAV

[33] = biological target: MAP kinase-activated protein kinase 5 (Homo sapiens, UniProt Q8IW41); experiment: Inhibition of MK5 by TR-FRET based LanthaScreen assay; summary of the method: as §1
[34] = biological target: T2, Vascular endothelial growth factor receptor 2; experiment: Inhibition of VEGFR2 autophosphorylation by cell based assay
[35] = Chemical stability in HEPES buffer assessed as compound isomerization at pH 7.0 to 7.5 for 24 hrs at 37 degC; assay type: physicochemical; conditions: read-out: Activity
Summary of the method: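 Compound incubated in HEPES buffer at pH 7.0−7.5 for 24 h at 37 °C; read-out is the percentage isomerization to the C7′-C8′ E isomer.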

[36] = biological target: Tyrosine-protein kinase BTK (Homo sapiens, UniProt Q06187); experiment: Inhibition of BTK by TR-FRET based LanthaScreen assay

SMILES	IC50 [3] [µM]	IC50 [4] [µM]	IC50 [5] [µM]	IC50 [6] [µM]	IC50 [7] [µM]	IC50 [8] [µM]	IC50 [9] [µM]	IC50 (Aurora kinase A) [µM]	IC50 [10] [µM]	IC50 [11] [µM]	IC50 [12] [µM]	IC50 [13] [µM]	IC50 [14] [µM]	IC50 [15] [µM]	IC50 (Ephrin type-B receptor 4) [µM]	IC50 [19] [µM]	IC50 [22] [µM]	IC50 [23] [µM]	IC50 [25] [µM]	IC50 [30] [µM]	also measured
COc1cc(O)c2c(c1)/C=C/C[C@H](O)[C@H](O)C(=O)/C=C\C[C@H](C)OC2=O	–	–	–	–	–	–	–	–	–	–	–	–	–	–	–	–	–	–	–	–	Stability (Plasma [1]): 50%; t1/2 (Blood): 20 min; t1/2 (Plasma [2]): 20 min
COc1cc(O)c2c(c1)CCC[C@H](O)CC(=O)/C=C\C[C@H](C)OC2=O	> 10	> 10	> 10	> 10	> 10	> 10	0.673	> 10	> 10	> 10	0.00723	> 10	0.763	> 10	7.4	4.4	7.2	6.4	0.0058	4.7	IC50 [16]: 0.15 µM; IC50 (Ephrin type-A receptor 4): > 10 µM; IC50 [17]: > 10 µM; IC50 [18]: > 10 µM; IC50 [20]: > 10 µM; IC50 [21]: > 10 µM; IC50 [24]: > 10 µM; IC50 [26]: > 10 µM; IC50 [27]: > 10 µM; IC50 [28]: > 10 µM; IC50 [29]: > 10 µM; IC50 (Insulin receptor): > 10 µM; IC50 [31]: > 10 µM
COc1cc(O)c2c(c1)CCC[C@H](O)CC(=O)/C=C/C[C@H](C)OC2=O	–	–	–	–	–	–	7.6	–	–	–	0.18	–	> 10	–	> 10	> 10	> 10	> 10	0.19	> 10	–
COc1cc(O)c2c(c1)CCCCCC(=O)/C=C\C[C@H](C)OC2=O	–	–	–	–	–	–	> 10	–	–	–	0.095	–	3.5	–	> 10	> 10	> 10	> 10	0.17	> 10	IC50 [16]: > 10 µM; IC50 [32]: 6.84 µM; IC50 [33]: > 10 µM
COc1cc(O)c2c(c1)CCC[C@H](O)[C@H](O)C(=O)/C=C\C[C@H](C)OC2=O	> 10	> 10	> 10	> 10	> 10	> 10	0.303	> 10	> 10	> 10	0.00238	> 10	0.763	> 10	> 10	4.1	> 10	0.95	0.002	6.2	IC50 (Ephrin type-A receptor 4): > 10 µM; IC50 [34]: 0.057 µM; IC50 [17]: > 10 µM; IC50 [18]: > 10 µM; IC50 [20]: > 10 µM; degraded at 24 h [35]: < 1%; IC50 [21]: > 10 µM; IC50 [32]: 0.015 µM; IC50 [24]: > 10 µM; IC50 [26]: > 10 µM; IC50 [27]: > 10 µM; IC50 [36]: > 10 µM; IC50 [28]: > 10 µM; IC50 [29]: > 10 µM; IC50 (Insulin receptor): > 10 µM; IC50 [33]: 0.64 µM; IC50 [31]: > 10 µM
